{
  "source": "ChEMBL document CHEMBL3124897",
  "about": "“A dynamic G-quadruplex region regulates the HIV-1 long terminal repeat promoter” (J Med Chem, 2013)",
  "key": {"[1]": {"test_system": "Human immunodeficiency virus 1", "test": "Binding affinity to HIV 1 HXB2 G-quadruplex LTR-FL DNA assessed as change in melting temperature at 16 uM after 24 hrs by circular dichroism spectropolarimeter analysis in the presence of K+", "how_it_was_run": "(§1)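 Oligonucleotides at 4 µM final in 10 mM lithium cacodylate, pH 7.4, with or without 100 mM KCl. Annealed at 95 °C for 5 min, slowly cooled, measured after 24 h. Ligand added after annealing at 16 µM final. CD melting from 20–95 °C, 1 min equilibration per step. Tm taken from a van't Hoff two-state fit.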"}, "[2]": {"test_system": "Human immunodeficiency virus 1", "test": "Binding affinity to HIV 1 HXB2 G-quadruplex FL-LTR DNA assessed as blocking at G-tracts (6 and 5) after 20 mins by Taq polymerase stop assay", "how_it_was_run": "(§2)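 Primer was 5'-32P-labelled (72 nM) and annealed to full-length LTR template (36 nM) in 10 mM lithium cacodylate, pH 7.4. Template was incubated with ligand plus 100 mM KCl for 20 min at room temperature. Extension used Taq Gold polymerase (2 U) at 47°C for 30 min. Reactions were stopped by EtOH precipitation, run on a 12% denaturing gel and read by phosphorimaging as stop sites at G-tracts.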"}, "[3]": {"test_system": "Human immunodeficiency virus 1", "test": "Binding affinity to HIV 1 HXB2 G-quadruplex FL-LTR DNA assessed as blocking sites at G-tracts (4 to 2) after 20 mins by Taq polymerase stop assay", "how_it_was_run": "as §2"}, "[4]": {"test_system": "Human immunodeficiency virus", "test": "Binding affinity to HIV 1 HXB2 G-quadruplex LTR-4 DNA assessed as change in melting temperature at 16 uM after 24 hrs by circular dichroism spectropolarimeter analysis in the presence of K+", "how_it_was_run": "as §1"}, "[5]": {"test_system": "Human immunodeficiency virus 1", "test": "Binding affinity to HIV 1 HXB2 G-quadruplex LTR-3 DNA assessed as change in melting temperature at 16 uM after 24 hrs by circular dichroism spectropolarimeter analysis in the presence of K+", "how_it_was_run": "as §1"}, "[6]": {"test_system": "Human immunodeficiency virus 1", "test": "Binding affinity to HIV 1 HXB2 G-quadruplex LTR-2 DNA assessed as change in melting temperature at 16 uM after 24 hrs by circular dichroism spectropolarimeter analysis in the absence of K+", "how_it_was_run": "as §1"}, "[7]": {"test_system": "Human immunodeficiency virus 1", "test": "Binding affinity to HIV 1 HXB2 G-quadruplex LTR-2 DNA assessed as change in melting temperature at 16 uM after 24 hrs by circular dichroism spectropolarimeter analysis in the presence of K+", "how_it_was_run": "as §1"}, "[8]": {"test_system": "Human immunodeficiency virus 1", "test": "Binding affinity to HIV 1 HXB2 G-quadruplex LTR-3 DNA assessed as change in melting temperature at 16 uM after 24 hrs by circular dichroism spectropolarimeter analysis in the absence of K+", "how_it_was_run": "as §1"}, "[9]": {"test_system": "Human immunodeficiency virus 1", "test": "Antiviral activity against Nef-deficient HIV 1 NL4-3 infected in human TZM-bl cells assessed as inhibition of viral replication at 3 to 6 uM after 48 hrs by luciferase reporter gene assay", "assay_type": "functional, organism-based", "how_it_was_run": "(§3)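 TZM-bl cells (HIV-1 LTR-luciferase reporter line), 2×10^4 per well, grown overnight. Ligand preincubated with medium and wild-type or Nef-defective NL4-3 virus for 4 h before infection. Virus stocks were made by transfecting HEK 293T with proviral genomes and amplified in MT2 cells. Luciferase read on lysates after 48 h at 37°C. Values relative to DMSO-only infected control, n = 3, ±SEM.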"}, "[10]": {"test_system": "Human immunodeficiency virus 1", "test": "Inhibition of wild-type HIV 1 HXB2 LTR DNA assessed as reduction in promoter activity after 24 hrs by GFP reporter assay in the absence of Tat", "how_it_was_run": "(§4)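 HEK 293T cells (2×10^5) transfected with LTR-EGFP plasmid, with or without Tat. Ligand (1.5–6.0 µM) added 4 h after transfection, then incubated overnight. Mean EGFP fluorescence measured by flow cytometry, 30000 events, gated on GFP+ cells with viable morphology. n = 3, mean ± s.d., Student's t-test.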"}, "[11]": {"test_system": "Human immunodeficiency virus 1", "test": "Inhibition of wild-type HIV 1 HXB2 LTR DNA assessed as reduction in promoter activity after 24 hrs by GFP reporter assay in the presence of Tat", "how_it_was_run": "as §4"}, "[12]": {"test_system": "Human immunodeficiency virus 1", "test": "Antiviral activity against wild type HIV 1 NL4-3 infected in human TZM-bl cells assessed as inhibition of viral replication at 3 to 6 uM after 48 hrs by luciferase reporter gene assay", "assay_type": "functional, organism-based", "how_it_was_run": "as §3"}, "[13]": {"test_system": "Human immunodeficiency virus 1", "test": "Binding affinity to HIV 1 HXB2 G-tract mutant m2 FL-LTR assessed as formation of LTR-2 G-quadruplex by Taq polymerase stop assay", "how_it_was_run": "(§5)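 Primer extension on wild-type or mutant full-length LTR templates in 100 mM K+ with 100 nM ligand. Labelled primer (72 nM) annealed to template (36 nM) in 10 mM lithium cacodylate, pH 7.4. Ligand/KCl incubation 20 min at room temperature, then Taq Gold extension at 47°C for 30 min. Products on 12% denaturing gel, phosphorimaging of stop sites.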"}, "[14]": {"test_system": "Human immunodeficiency virus 1", "test": "Binding affinity to HIV 1 HXB2 G-tract mutant m5/m4 FL-LTR assessed as formation of LTR G-quadruplex by Taq polymerase stop assay", "how_it_was_run": "as §5"}, "[15]": {"test_system": "Human immunodeficiency virus 1", "test": "Binding affinity to HIV 1 HXB2 G-tract mutant m1 FL-LTR assessed as effect on LTR G-quadruplex formation by Taq polymerase stop assay", "how_it_was_run": "as §5"}, "[16]": {"test_system": "Human immunodeficiency virus 1", "test": "Inhibition of HIV 1 HXB2 G-tract mutant m5 LTR DNA assessed as reduction in promoter activity at 1.5 to 6 uM after 24 hrs by luciferase assay", "how_it_was_run": "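HEK 293T cells (5.5×10^4 per well) transfected with LTR-firefly luciferase vector plus HSV-TK Renilla control vector (200 ng each). Cells treated with ligand at 1.5–6.0 µM. Firefly signal normalized to Renilla and expressed relative to untreated control. n = 3, mean ± s.d., Student's t-test.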"}, "[17]": {"test_system": "Human immunodeficiency virus 1", "test": "Binding affinity to HIV 1 HXB2 G-tract mutant m3'' FL-LTR assessed as effect on LTR G-quadruplex formation by Taq polymerase stop assay", "how_it_was_run": "as §5"}, "[18]": {"test_system": "Human immunodeficiency virus 1", "test": "Binding affinity to HIV 1 HXB2 G-tract mutant m6' FL-LTR assessed as formation of LTR-2 and LTR-3 G-quadruplex by Taq polymerase stop assay", "how_it_was_run": "as §5"}, "[19]": {"test_system": "Human immunodeficiency virus 1", "test": "Binding affinity to HIV 1 HXB2 G-tract mutant m3' FL-LTR assessed as effect on LTR G-quadruplex formation by Taq polymerase stop assay", "how_it_was_run": "as §5"}, "[20]": {"test_system": "Human immunodeficiency virus 1", "test": "Binding affinity to HIV 1 HXB2 G-tract mutant m6 FL-LTR DNA assessed as formation of LTR-2 G-quadruplex by Taq polymerase stop assay", "how_it_was_run": "as §5"}, "[21]": {"test_system": "Human immunodeficiency virus 1", "test": "Binding affinity to HIV 1 HXB2 G-tract mutant m3 FL-LTR assessed as formation of LTR-4 G-quadruplex by Taq polymerase stop assay", "how_it_was_run": "as §5"}, "[22]": {"test": "Cytotoxicity against human TZM-bl cells at 0.1 to 6 uM after 48 hrs", "assay_type": "cell-based", "how_it_was_run": "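TZM-bl cells (2×10^4 per well) grown overnight, then exposed to compound in DMSO carrier at 37°C. Viability read after 48 h with Cell Titer Blue reagent.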"}, "[23]": {"test_system": "Human immunodeficiency virus 1", "test": "Inhibition of wild-type HIV 1 HXB2 LTR DNA assessed as reduction in promoter activity at 1.5 to 6 uM after 24 hrs by luciferase assay", "set-up": "scale not given: the % may be the effect or the level left", "how_it_was_run": "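HEK 293T cells (5.5×10^4 per well) co-transfected with LTR-driven firefly luciferase (pGL4.10Luc2/LTR) and TK-promoter Renilla luciferase (pGL4.74), 200 ng each. Treated with ligand at 1.5–6.0 µM. Firefly signal normalized to Renilla. n = 3, mean ± s.d., Student's t-test.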"}, "[24]": {"test_system": "Human immunodeficiency virus 1", "test": "Inhibition of wild-type HIV 1 HXB2 LTR DNA assessed as reduction in promoter activity at 6 uM after 24 hrs by GFP reporter assay in the presence of Tat", "how_it_was_run": "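HEK 293T cells (2×10^5) transfected with pcLTR-EGFP, with Tat present. Ligand (1.5–6.0 µM) added 4 h after transfection and left overnight. Flow cytometry gated on GFP+ cells of viable morphology, 30000 events per sample; mean EGFP fluorescence read. n = 3, mean ± s.d., t-test.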"}},
  "note": "Activity calls are given as the source filed them. The calls are words filed in the database; no cut-off is given here.",
  "data": [
    {"smiles": "C[n+]1ccc(-c2c3nc(c(-c4cc[n+](C)cc4)c4ccc([nH]4)c(-c4cc[n+](C)cc4)c4ccc([nH]4)c(-c4cc[n+](C)cc4)c4nc2C=C4)C=C3)cc1", "values": [
      {"measurement": "ΔTm", "setting": "[1]", "value": 4.5, "unit": "°C"},
      {"measurement": "Activity", "setting": "[2]", "value": "Active"},
      {"measurement": "Activity", "setting": "[3]", "value": "inactive"},
      {"measurement": "ΔTm", "setting": "[4]", "value": 43.9, "unit": "°C"},
      {"measurement": "ΔTm", "setting": "[5]", "value": 38, "unit": "°C"},
      {"measurement": "ΔTm", "setting": "[6]", "value": 12.4, "unit": "°C"},
      {"measurement": "ΔTm", "setting": "[7]", "value": 33.4, "unit": "°C"},
      {"measurement": "ΔTm", "setting": "[8]", "value": 22.9, "unit": "°C"}
    ]},
    {"smiles": "C[n+]1ccccc1-c1c2nc(c(-c3cccc[n+]3C)c3ccc([nH]3)c(-c3cccc[n+]3C)c3ccc([nH]3)c(-c3cccc[n+]3C)c3nc1C=C3)C=C2", "values": [
      {"measurement": "inhibition", "setting": "[9]", "value": "inactive"},
      {"measurement": "inhibition", "setting": "[10]", "value": "inactive"},
      {"measurement": "inhibition", "setting": "[11]", "value": "inactive"},
      {"measurement": "inhibition", "setting": "[12]", "value": "inactive"}
    ]},
    {"smiles": "CN(C)c1ccc(Nc2c3ccc(NC(=O)CCN4CCCC4)cc3nc3cc(NC(=O)CCN4CCCC4)ccc23)cc1", "values": [
      {"measurement": "Activity", "setting": "[13]", "value": "inactive"},
      {"measurement": "inhibition", "setting": "[9]", "value": "Active"},
      {"measurement": "Activity", "setting": "[14]", "value": "inactive"},
      {"measurement": "inhibition", "setting": "[10]; concentration not given here", "value": 30, "unit": "%"},
      {"measurement": "Activity", "setting": "[15]", "value": "inactive"},
      {"measurement": "Activity", "setting": "[16]", "value": "inactive"},
      {"measurement": "Activity", "setting": "[17]", "value": "inactive"},
      {"measurement": "ΔTm", "setting": "[1]", "value": 5.6, "unit": "°C"},
      {"measurement": "Activity", "setting": "[2]", "value": "Active"},
      {"measurement": "Activity", "setting": "[18]", "value": "Active"},
      {"measurement": "inhibition", "setting": "[11]", "value": "Dose-dependent effect"},
      {"measurement": "Activity", "setting": "[3]", "value": "inactive"},
      {"measurement": "ΔTm", "setting": "[4]", "value": 54, "unit": "°C"},
      {"measurement": "ΔTm", "setting": "[5]", "value": 42.3, "unit": "°C"},
      {"measurement": "ΔTm", "setting": "[6]", "value": 17.6, "unit": "°C"},
      {"measurement": "Activity", "setting": "[19]", "value": "inactive"},
      {"measurement": "Activity", "setting": "[20]", "value": "Active"},
      {"measurement": "ΔTm", "setting": "[7]", "value": 39.9, "unit": "°C"},
      {"measurement": "Activity", "setting": "[21]", "value": "Active"},
      {"measurement": "Activity", "setting": "[22]", "value": "Non-toxic"},
      {"measurement": "ΔTm", "setting": "[8]", "value": 12.9, "unit": "°C"},
      {"measurement": "inhibition", "setting": "[12]", "value": "Active"},
      {"measurement": "Activity", "setting": "[23]", "value": 70, "unit": "%"},
      {"measurement": "inhibition", "setting": "[24]", "value": 50, "unit": "%"}
    ]},
    {"smiles": "O=C1c2ccc3c4ccc5c6c(ccc(c7ccc(c2c37)C(=O)N1CCN1CCCCC1)c64)C(=O)N(CCN1CCCCC1)C5=O", "values": [
      {"measurement": "ΔTm", "setting": "[1]", "value": 8.8, "unit": "°C"},
      {"measurement": "ΔTm", "setting": "[4]", "value": 55.8, "unit": "°C"},
      {"measurement": "ΔTm", "setting": "[5]", "value": 16.4, "unit": "°C"},
      {"measurement": "ΔTm", "setting": "[6]", "value": 13.8, "unit": "°C"},
      {"measurement": "ΔTm", "setting": "[7]", "value": 31.1, "unit": "°C"},
      {"measurement": "ΔTm", "setting": "[8]", "value": 15, "unit": "°C"}
    ]}
  ]
}
